MIC data for one compound are collected here from ChEMBL document CHEMBL3877283, “Antitubercular activity of 1,2,3-triazolyl fatty acid derivatives” (Eur J Med Chem, 2017).

≈ marks a conversion by molar mass, not a printed value.

Holding throughout (format): functional
For assay [1], the system named is Mycobacterium tuberculosis. Nature of the assay: Antimycobacterial activity against isoniazid/streptomycin resistant Mycobacterium tuberculosis isolate 681 measured after 5 days by MTT dye based two-fold microdilution method. The note with it: isolate 681, 120 h. The method in brief: (§1)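 Two-fold serial dilution in 96-well plates in Middlebrook 7H9 with 10% ADS and 1% glycerol (7H9-ADS-G). DMSO stocks were diluted to a top concentration of 100 μg/mL and down to 0.8 μg/mL, run in duplicate. Wells received mid-log bacilli in 7H9-ADS-G, incubated 5 days at 37 °C, then MTT for 24 h. MIC is the lowest concentration blocking yellow-to-purple change. Rifampicin was the control.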

The subject of assay [2] is Mycobacterium tuberculosis. Nature of the assay: Antimycobacterial activity against rifampicin-resistant Mycobacterium tuberculosis isolate 110 measured after 5 days by MTT dye based two-fold microdilution method. The settings on record: isolate 110, 120 h. In outline: as §1
In general terms: Tetrazolium dyes change colour on reduction, which living cells bring about.

The subject of assay [3] is Mycobacterium tuberculosis. Nature of the assay: Antimycobacterial activity against rifampicin-resistant Mycobacterium tuberculosis isolate 277 measured after 5 days by MTT dye based two-fold microdilution method. The settings on record: isolate 277, 120 h. In outline:
as §1

The test system of assay [4] is Mycobacterium tuberculosis. Nature of the assay: Antimycobacterial activity against rifampicin/streptomycin resistant Mycobacterium tuberculosis isolate 675 measured after 5 days by MTT dye based two-fold microdilution method. The note with it: isolate 675, 120 h. The method in brief:
as §1

The test system of assay [5] is Mycobacterium tuberculosis. Nature of the assay: Antimycobacterial activity against rifampicin/isoniazid/pyrazinamide resistant Mycobacterium tuberculosis isolate 501 measured after 5 days by MTT dye based two-fold microdilution method. The note with it: isolate 501, 120 h. The method in brief:
as §1

Assay [6] relates to Mycobacterium tuberculosis. Briefly: Antimycobacterial activity against isoniazid resistant Mycobacterium tuberculosis isolate 277b measured after 5 days by MTT dye based two-fold microdilution method. The settings on record: 120 h. In outline:
as §1

Assay [7] deals with Mycobacterium tuberculosis. Briefly: Antimycobacterial activity against isoniazid/streptomycin resistant Mycobacterium tuberculosis isolate 914 measured after 5 days by MTT dye based two-fold microdilution method. The note with it: isolate 914, 120 h. The method in brief:
as §1

For assay [8], the system named is Mycobacterium tuberculosis. Briefly: Antimycobacterial activity against rifampicin-resistant Mycobacterium tuberculosis isolate 925 measured after 5 days by MTT dye based two-fold microdilution method. The settings on record: isolate 925, 120 h. The method in brief:
as §1

For assay [9], the system named is Mycobacterium tuberculosis. Nature of the assay: Antimycobacterial activity against isoniazid resistant Mycobacterium tuberculosis isolate 620 measured after 5 days by MTT dye based two-fold microdilution method. The settings on record: isolate 620, 120 h. The method in brief:
as §1

Assay [10] deals with Mycobacterium tuberculosis. Briefly: Antimycobacterial activity against isoniazid/streptomycin resistant Mycobacterium tuberculosis isolate 780 measured after 5 days by MTT dye based two-fold microdilution method. The settings on record: isolate 780, 120 h. In outline:
as §1

The test system of assay [11] is Mycobacterium tuberculosis. Nature of the assay: Antimycobacterial activity against rifampicin/isoniazid/pyrazinamide resistant Mycobacterium tuberculosis isolate 122 measured after 5 days by MTT dye based two-fold microdilution method. The settings on record: isolate 122, 120 h. The method in brief:
as §1

The test system of assay [12] is Mycobacterium tuberculosis. Nature of the assay: Antimycobacterial activity against rifampicin-resistant Mycobacterium tuberculosis isolate 958 measured after 5 days by MTT dye based two-fold microdilution method. The settings on record: isolate 958, 120 h. The method in brief:
as §1

For assay [13], the system named is Mycobacterium tuberculosis. Nature of the assay: Antimycobacterial activity against isoniazid/streptomycin resistant Mycobacterium tuberculosis isolate 396 measured after 5 days by MTT dye based two-fold microdilution method. The settings on record: isolate 396, 120 h. The method in brief:
as §1

Assay [14] deals with Mycobacterium tuberculosis. Nature of the assay: Antimycobacterial activity against rifampicin-resistant Mycobacterium tuberculosis isolate 300 measured after 5 days by MTT dye based two-fold microdilution method. The note with it: isolate 300, 120 h. In outline: as §1

For the compound `CCCCCCCCc1cn(CC(=O)OCC)nn1`, the MIC in [1] worked out at 1.9 µM (≈ 0.508 µg/mL); in assay [2], 1.9 µM (≈ 0.508 µg/mL); in assay [3] it was 1.9 µM (≈ 0.508 µg/mL); in assay [4], 1.9 µM (≈ 0.508 µg/mL); in [5], 3.7 µM (≈ 0.989 µg/mL); in [6], 1.9 µM (≈ 0.508 µg/mL). For the same compound, the MIC is 1.9 µM (≈ 0.508 µg/mL) in assay [7]; 1.9 µM (≈ 0.508 µg/mL) in [8]; 1.9 µM (≈ 0.508 µg/mL) in assay [9]; 1.9 µM (≈ 0.508 µg/mL) in assay [10]; 0.9 µM (≈ 0.241 µg/mL) in assay [11]; 1.9 µM (≈ 0.508 µg/mL) in assay [12]. For the same compound, the MIC in assay [13] and in assay [14] was 1.9 µM (≈ 0.508 µg/mL) in each case.

As usually defined, the MIC is the lowest concentration that inhibits growth of the organism. Read a high MIC as a less susceptible organism.
